APP 5'UTR act: APP 5'UTR luciferase reporter activation. activation, % at 2 µM. SH-SY5Y APP 5'UTR luciferase reporter, luminescence; zero percent = DMSO vehicle wells. 190,000 tested, 1% active;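 active means activation above a set limit, based on mean plus 3 SD of controls, cut at about 140% in these data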
NF-kB expr up: NF-kB expression increase, human neuronal cells; fold change at 12.5 µM; 190,000 tested, 1.6% active; NF-kB reporter expression; active compounds read high; in the data active means fold change above about 3.3
AHR act: human AHR activation | AHR-responsive luciferase reporter cells, luminescence | P35869 | 320,000 tested, 2.5% active | activation, % at 5 µM; in the data active means activation above about 47%;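 further: 0% = vehicle wells and 100% = reference agonist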
Target sequence (P35869 whole entry, looked up): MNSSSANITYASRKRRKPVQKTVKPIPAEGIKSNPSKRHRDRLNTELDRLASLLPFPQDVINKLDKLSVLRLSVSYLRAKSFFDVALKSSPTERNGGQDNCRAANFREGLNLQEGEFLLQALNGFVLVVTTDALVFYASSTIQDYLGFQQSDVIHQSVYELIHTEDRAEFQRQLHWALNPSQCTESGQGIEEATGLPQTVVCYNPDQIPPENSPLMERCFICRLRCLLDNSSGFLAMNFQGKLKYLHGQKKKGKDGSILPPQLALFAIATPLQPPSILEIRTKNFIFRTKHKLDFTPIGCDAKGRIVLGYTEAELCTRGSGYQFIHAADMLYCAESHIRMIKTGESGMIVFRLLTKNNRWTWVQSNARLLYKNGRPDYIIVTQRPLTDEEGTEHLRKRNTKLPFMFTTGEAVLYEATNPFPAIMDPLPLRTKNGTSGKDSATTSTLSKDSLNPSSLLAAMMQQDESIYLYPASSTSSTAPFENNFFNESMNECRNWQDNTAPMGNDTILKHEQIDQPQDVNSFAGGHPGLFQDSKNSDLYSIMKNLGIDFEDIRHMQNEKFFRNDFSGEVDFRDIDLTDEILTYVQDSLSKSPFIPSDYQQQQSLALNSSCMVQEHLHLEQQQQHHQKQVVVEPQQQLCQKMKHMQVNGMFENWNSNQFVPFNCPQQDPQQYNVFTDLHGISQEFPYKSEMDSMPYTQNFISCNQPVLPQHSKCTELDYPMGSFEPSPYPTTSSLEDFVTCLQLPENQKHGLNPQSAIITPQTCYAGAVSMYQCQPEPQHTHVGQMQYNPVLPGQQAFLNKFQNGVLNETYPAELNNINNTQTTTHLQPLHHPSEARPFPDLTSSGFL
PERK inhibitor: human PERK inhibition, primary cell-based screen. Q9NZJ5. CHO PERK-DD fusion, SEAP luminescence translation reporter. inhibition, % at 5.6 µM. 220,000 tested, 0.17% active. AID 1416;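 active means inhibition above the mean inhibition of all tested compounds plus 3 SD, set separately per screening campaign, cut at about 2.9% in these data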;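 further: PERK kinase domain activated by AP20187 dimerizer at 100 nM; 0% = DMSO with dimerizer and 100% = rapamycin at 8.4 µM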
STAT1 act: activators of IFN-gamma induced STAT1 signaling; NIH 3T3 STAT1-luciferase reporter, luminescence; 100% = IFN-gamma alone, no compound; activation (% of control), % at 5.5 µM; 200,000 tested, 2.6% active;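 active means activation above the screen-wide mean activation plus 3 SD, cut at about 130% in these data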;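 further: raw ratio to IFN-gamma control signal so 100% means no change and 0% no light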
Mdm2 ligase inh: blocks human Mdm2 ubiquitin ligase activity; Q00987; cell-based MDM2 ubiquitination luciferase reporter, 2 h; 0 = plate control, 100 = twice control, blank-subtracted; signal enhancement, % at 5 µM; 210,000 tested, 0.11% active; AID 1230;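 active means signal enhancement of 30% or more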;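 further: luminescence tracks abundance of the self-degrading MDM2-luciferase fusion protein; higher signal means inhibition of MDM2 E3 ligase activity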
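Test system: stable mammalian line carrying autodegrading MDM2–luciferase fusion reporter; quantity: 2000 cells in each well; times: 4 h cell settling then 2 h compound exposure, 37 °C; detection: luminescence with SteadyLite reagent, 15 min at room temperature; evaluation: percent signal gain over controls, blank-subtracted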
* marks the source's active call; other numbers are inactive results; · = not tested or not shown. Compounds with a hit are over-represented: about 4.5% of the library has one in this group of screens.

SMILES	APP 5'UTR act	NF-kB expr up	AHR act	PERK inhibitor	STAT1 act	Mdm2 ligase inh
CC(=O)n1cc([C@H]2C=C(C(=O)O)O[C@@H](OCCCCO)C2)c2ccccc21	6	1.1	4	0	94	·
CC(C)c1ccccc1NC(=O)Nc1ccc2c(c1)OCO2	·	·	56*	·	·	·
O=C(NCc1ccccc1)Nc1cc(Cl)ccc1Cl	·	·	-1	0	·	-5
Cc1cccn2c(=O)c3cc(C(=O)NC4CCCC4)c(=N)n(CC4CCCO4)c3nc12 (stereo unspecified)	·	·	55*	·	·	·
Cc1cc(C)c(NC(=O)Cn2c(=O)c3cccn3c3ccccc32)c(C)c1	·	·	5	·	·	·
O=C(OCC(=O)N1CCCCCC1)c1ccccc1Br	·	·	-1	·	·	·
COc1ccc(CCNC(=O)Nc2ccc3c(c2)OCO3)cc1OC	11	1.1	6	1	95	-13
O=C(Nc1cccnc1Cl)c1noc2c1CCc1ccccc1-2	103	2.6	-4	1	135*	-15
CN(C)c1ccc(/C=N/NC(=O)c2ccccn2)cc1	·	·	33	1	·	-65
C#CCOCCOCCOCCNc1nc(N2CCN(C(=O)[C@H]([C@@H](C)CC)n3cc([C@@H](N)Cc4ccc(O)cc4)nn3)CC2)nc(N2CCN(C(=O)[C@H](CCCCN)n3cc([C@@H](N)CO)nn3)CC2)n1	-7	1	1	-1	104	·
Clc1ccc(/C=N/Nc2nc(Cl)nc3ccccc23)cc1	28	1.6	65*	0	133*	-11
Cc1ccc(OCCn2cnc3c(N)ncnc32)cc1	-4	2.1	-1	0	129*	-18
C(=C\c1ccccc1)/CSc1ccccn1	54	2.2	-4	1	136*	-13
Cc1oncc1-c1csc(-c2ccccc2Cl)n1	22	1.3	-1	1	143*	0
O=C(Nc1ccc2c(c1)OCCO2)c1cnc2ccccn2c1=O	41	·	-3	1	154*	·
Cc1nc(Nc2ccccc2)sc1C(=O)c1ccccc1	·	·	-2	1	·	-14
Cc1ccccc1NC(=O)N1CCN(C/C=C/c2ccccc2)CC1	12	1	-2	2	100	-17
CCCCn1nc2cc(C(=O)NCc3ccc(OC(F)(F)F)cc3)ccc2c1OC	2	1	2	1	100	-10
COC(=O)c1cc(C(=O)OCC(=O)NCc2cccs2)cc([N+](=O)[O-])c1	·	·	2	·	·	·
C#CCNC(=O)C1=C[C@H](C2CCCCC2)[C@@H](CCCO)[C@H](OCC)O1	-1	1	4	1	98	·
COc1ccc(Cl)cc1-c1nc(SCC(=O)NC(C)C(C)C)n[nH]1 (stereo unspecified)	16	1.1	7	0	89	-12
COc1ccccc1NC(=O)c1sc(Cl)nc1C	·	·	70*	·	·	·
CCn1ncc(C(=O)Nc2cccc(Cl)c2)c1C	86	2.4	79*	1	144*	-18
CCN1C/C(=C/c2ccc(N3CCOCC3)cc2)C(=O)/C(=C/c2ccc(N3CCOCC3)cc2)C1	-7	5.3*	4	0	103	7
COc1ccccc1/C=C/c1ccc2cccc(O)c2n1	·	·	75*	·	·	·
SMILES	APP 5'UTR act	NF-kB expr up	AHR act	PERK inhibitor	STAT1 act	Mdm2 ligase inh
CCc1ccc(NC(=O)COc2ccc(F)cc2C(=O)c2cnn(-c3ccccc3)c2)cc1	49	1.2	22	1	130*	-11
COc1ccc(C2=NNC(=O)CC2)cc1	5	0.93	1	0	105	·
Cc1cc(C)c(S(=O)(=O)N2CCc3ccccc32)c(C)c1	·	·	5	·	·	·
Cc1ccccc1-c1nc2sc(-c3ccccc3)cc2c(=O)o1	16	1.3	1	0	95	-17
O=C(NNC(=O)c1cnccn1)c1ccc(Cl)cc1	·	·	-1	0	·	-9
O=C1CC(=O)Nc2cc(S(=O)(=O)Nc3ccc(F)cc3Cl)ccc2N1	·	·	0	·	·	·
CCN(CC)Cc1c(O)ccc2c(=O)c(-c3ccc(Cl)cc3)coc12	·	·	0	·	·	·
COc1ccc(C)c2sc(NC(=O)CCS(=O)(=O)c3ccccc3)nc12	·	·	52*	·	·	·
O=[N+]([O-])c1ccccc1/C=C/C=N/n1c(-c2ccc(Cl)cc2)n[nH]c1=S	-11	0.79	60*	0	101	-13
CCNC(=S)N(CCCN(CC)CC)Cc1cc2cc3c(cc2[nH]c1=O)OCO3	·	·	4	·	·	·
COc1cc(-c2nc3ccccn3c2NCc2ccccc2)ccc1SC1CCCCC1	·	·	69*	·	·	·
Cc1cccc(NC(=S)NNC(=O)c2ccco2)c1	15	1.5	0	3.1*	106	-7
O=C(COC(=O)CCN=C1NS(=O)(=O)c2ccccc21)NC1CCCCCCC1	·	·	2	1	·	-10
CCCn1c(N)c(N(CCOC)C(=O)c2ccc(F)cc2F)c(=O)[nH]c1=O	·	·	-1	·	·	·
CCOc1ccccc1CSc1nc2ccccc2[nH]1	18	1.2	54*	-1	96	-10
Cn1c(=O)c2c(nc(Cl)n2CC(=O)NC2(C#N)CCCCC2)n(C)c1=O	·	·	4	·	·	·
O=C(NCCc1ccccc1)Nc1ccc2c(c1)OCO2	115	4.3*	71*	-1	140*	-35
CCc1c(C)sc(NC(=O)C2CCCCC2C(=O)O)c1C(N)=O (stereo unspecified)	6	1.2	2	1	102	·
COc1ccc(CN(C)C(=O)Cc2ccc(S(=O)(=O)N3CCOCC3)s2)cc1OC	·	·	0	·	·	·
O=C(NC1CCCC1)c1cnc2n(c1=O)CCS2	-1	1	60*	-1	98	-17
Cc1ccc(-c2ccnc(-c3ccc(O)cc3)n2)cc1	44	1.5	0	-1	142*	-8
Brc1ccc(N=Cc2ccccn2)cc1	11	1	55*	-1	96	4
CCC(=O)N/N=c1/sc2ccccc2n1C	-4	1.1	36	1	102	11
COc1cc2nc(N(C)C)nc(N)c2cc1OC	-4	0.92	65*	1	107	5
O=C(Nc1ccccc1)c1ccc2c(c1)OCCO2	132	5.5*	-2	0	146*	-30
C=CCNC(=S)NC(=O)c1oc2ccccc2c1C	57	2	66*	1	134*	-5
O=C(CSCc1ccccc1Cl)Nc1c[nH]c(=O)[nH]c1=O	3	1.1	0	1	106	-16
Cc1ccc(C(=O)Nc2ncc3c(Cl)cccc3n2)cc1	141*	1.7	-2	-1	122	-41
C=CCN(c1ccccc1OC)S(=O)(=O)c1cccc(C(=O)Nc2nnc(C3CC3)s2)c1	·	·	6	·	·	·
C[C@@H]1CC=C[C@H]2[C@H]1C(=O)N(Cc1ccccc1)[C@H]2c1ccc(/C=C/c2ccccc2)cc1F	·	·	3	·	·	7
